Bioassay records deposited in PubChem by several laboratories.
Only a selection was taken, and hits are over-represented in it overall.
DTT redox prof – compounds producing H2O2 with reducing agent – biochemical, NIH compound library profiling, artefact control for MLSCN library redox annotation, primary screen. DTT-dependent redox cycling H2O2, phenol red/HRP absorbance; 100% = 100 µM peroxide control, 0% = buffer. activation, % at 10 µM. 0.03% of 200,000 active;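 active = activation of at least 50% relative to the plate's high and low controls in the primary single-dose screen; inactive = activation below 50%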;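 note: compound incubated with DTT at 0.8 mM final as the reducing agent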
T cruzi repl – T. cruzi replication inhibition | AID 1885 | 1.4% of 300,000 active | inhibition, % (concentration not given with the values) | T. cruzi beta-gal in NIH3T3, luminescence, 90 h;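 active = mean inhibition across valid replicates above about 55%, limit read from the data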;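 note: signal also drops with host cell toxicity which is not excluded here; 0% = plate median of DMSO wells and 100% = zero luminescence signal; higher percent means less beta-gal luminescence so fewer parasites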
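System: mouse NIH/3T3 fibroblasts infected with β-gal-expressing T. cruzi Tulahuen C4 / Input: NIH/3T3 cells, 5,000 per well / Buffer or medium: Low-serum DMEM with 2% FBS / Probe or stimulus: 5000 reporter trypomastigotes per well / Schedule: ≥90 h infection period, 3 h prior cell attachment / Measured by: GalScreen luminescence, 60 min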
Hep lipid drop – hepatic lipid droplet formation modulation; AML12 mouse hepatocytes, oleate lipid droplets, BODIPY imaging; inhibition, % at 6.5 µM; 0.4% of 240,000 active;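 active = lipid droplet intensity inhibited by at least 50%, with more than 500 cells counted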
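Assay system: AML12 hepatocytes (mouse); Probe or stimulus: oleic acid at 100 µM to induce lipid droplet formation; Dosing: compound at 6.5 µM only; Schedule: compound with oleate, overnight; Detection: fluorescence imaging, 20x objective, two fields per well; Measure: % inhibition of lipid droplet signal.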
L major viab – inhibitors of Leishmania major promastigote growth; 9% of 200,000 active; inhibition, % at 10 µM; Leishmania major promastigotes, resazurin fluorescence viability; AID 1063; in the data active = inhibition above about 50%;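 note: promastigotes grown with compound for 44 hours at 28 °C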
MPTP inh – permeability transition pore inhibition; isolated mouse mitochondria, Ca2+ swelling absorbance, 30 min; inhibition, % at 10 µM; 1.4% of 360,000 active;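 active = inhibition of 50% or more, scaled per plate between neutral and stimulator controls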;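 note: 0% = DMSO wells given calcium and 100% = 1 mM EGTA wells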
DTT redox conf – generates H2O2 by DTT-dependent redox cycling, confirmed in dose response; phenol red-HRP absorbance; shares compounds with DTT redox prof; 40% of 60 active; EC50, µM;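 active = EC50 under a set limit for hydrogen peroxide production with the reducing agent DTT present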
Lmaj promast 1uM – L. major promastigote growth inhibition, 1 uM repeat | shares compounds with L major viab | resazurin fluorescence, 48 h | inhibition, % at 1 µM | 13% of 1,100 active;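 active = inhibition above about 50% in both repeat tests, limit read from the data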
Rh123 counter – Rhodamine 123 counter-screen of mitochondrial pore hits; shares compounds with MPTP inh; isolated mitochondria, membrane potential, Rhodamine 123 fluorescence; inhibition, % at 10 µM; 78% of 5,000 active; AID 624504; in the data active = inhibition above about 22%;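 note: 0% = DMSO vehicle and 100% = positive control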
The depositor's hits bear a star; nt = no result shown.

SMILES | DTT redox prof | T cruzi repl | Hep lipid drop | L major viab | MPTP inh | Lmaj promast 1uM | others
C/C(=N\NC(=O)C1COc2ccccc2O1)c1cc2ccccc2o1 (stereo unspecified) | -1 | 32 | -4 | -3 | 0 | nt
CCOc1ccc2c(c1)C(C)=CC(C)(C)N2 | nt | nt | nt | nt | 1 | nt
CC(=O)N(/N=C1\Sc2ccccc2C1=O)c1cccc(C)c1 | 296* | 5 | nt | 0 | 2 | nt | DTT redox conf=26*
COc1ccc(NC(=O)c2sccc2SCc2cccc(C(F)(F)F)c2)cc1 | -4 | 69* | -6 | 100* | 1 | -4
COc1ccc(OC)c(C(=O)/C=C/c2ccccc2C(F)(F)F)c1 | -8 | 34 | nt | 75* | 0 | -9
OCCC1CN(Cc2nc3ccccc3s2)CCN1C1CCCCC1 (stereo unspecified) | -1 | 31 | -10 | 18 | 0 | nt
Cc1ccc(NC(=O)[C@@H]2CCCN2S(=O)(=O)c2ccccc2F)cc1S(=O)(=O)N1CCOCC1 | -1 | -10 | -12 | 2 | 0 | nt
Nc1c(-c2ccccc2)c(CN2CCOCC2)nn1-c1ccc(C(=O)O)cc1 | -1 | 3 | 5 | 66* | -2 | -6
N=C(N)CCCOc1ccccc1-c1ccccc1 | 0 | -5 | -1 | 53* | 0 | -11
c1ccc(C(Cc2nc(-c3ccncc3)no2)c2ccccc2)cc1 | 1 | 45 | -9 | 70* | 78* | 11 | Rh123 counter=72*
COc1cc(NC(=O)c2ccccc2F)ccc1NC(=O)c1cc2ccccc2o1 | nt | 3 | 5 | nt | -1 | nt
Cn1c(NCc2ccco2)nc2c1c(=O)n(Cc1ccc(Cl)cc1)c(=O)n2C | -3 | -7 | -50 | -6 | 1 | nt
COc1cc([N+](=O)[O-])ccc1NC(=O)Nc1cccnc1 | nt | 3 | 2 | nt | 2 | nt
COc1ccccc1Cc1c(-c2ccccc2)nc2c(C)cc(Br)cn12 | nt | nt | nt | nt | 0 | nt
CCOC(=O)c1c2c(n(C)c1C)C(=O)C(=O)c1ccc(Br)cc1-2 | 322* | -17 | nt | 100* | 8 | 98* | DTT redox conf=0.04*
O=C(OCc1ccccc1)c1cn(-c2ccccc2)nc1-c1ccncc1 | 1 | 57* | nt | 69* | 2 | 9
CCOC(=O)c1nnn(-c2nonc2N)c1COc1c(C=O)cccc1OC | 1 | 0 | nt | 98* | 0 | -1
O=S(=O)(Nc1cc2nc3ccccc3nc2n1Cc1ccccc1)c1ccc(Cl)cc1 | 85* | 2 | 4 | 8 | 58* | nt | DTT redox conf=>50;Rh123 counter=36*
O=C(NCC(=O)N(c1cccnc1)C(C(=O)NC1CCCC1)c1ccccc1F)c1ccco1 (stereo unspecified) | nt | 12 | -17 | nt | -2 | nt
O=C(CSc1nc2ccccc2[nH]1)Nc1ccc2c(c1)OCCO2 | -4 | 2 | nt | 11 | 0 | nt
Cc1occc1C(=O)N1CCCC(CCC(=O)NCc2ccc(F)c(F)c2)C1 (stereo unspecified) | 1 | -6 | 9 | 2 | -2 | nt
Nc1ccc2nc(SCc3ccc([N+](=O)[O-])cc3)sc2c1 | -7 | 12 | nt | 69* | 0 | 11
CC(=O)c1cccc(NC(=O)C2(c3ccccc3)CC2(Cl)Cl)c1 (stereo unspecified) | 0 | -2 | 2 | 4 | 12 | nt
COc1ccc(CN(C(=S)Nc2ccccc2)C2CC(=O)N(c3ccc(Cl)cc3)C2=O)cc1 (stereo unspecified) | -5 | 21 | nt | 99* | 0 | 2
C=CCc1ccc(OCc2ccc(C(=O)Nc3ccc(NC(C)=O)cc3)o2)c(OC)c1 | nt | 7 | 6 | nt | 0 | nt
SMILES | DTT redox prof | T cruzi repl | Hep lipid drop | L major viab | MPTP inh | Lmaj promast 1uM | others
O=C(O)CC1S/C(=N/N=C/c2ccc(-c3ccc(Cl)c([N+](=O)[O-])c3)o2)NC1=O (stereo unspecified) | 0 | -8 | -5 | -5 | -2 | nt
COC(=O)c1ccc(COc2ccc(C3C4=C(CCCC4=O)Nc4onc(C)c43)cc2)cc1 (stereo unspecified) | 3 | -8 | 27 | 100* | 0 | 55*
CN(C)C(=O)CSc1nc(-c2ccccc2)nc2c1CCCC2 | 1 | 33 | -6 | 9 | -3 | nt
Clc1nc(CN2CCCCC2)nc2sc3c(c12)CCC3 | -1 | -20 | 0 | 44 | -4 | nt
CC(C)(C)c1ccc(C(=O)N2CCC(=O)N(C(COCc3ccccc3)Cc3ccccc3)CC2)cc1 (stereo unspecified) | 0 | 9 | -4 | 52* | -2 | -22
c1ccc(Cn2ncc3c(Nc4ccccc4)ncnc32)cc1 | nt | -16 | -16 | nt | 2 | nt
Fc1cccc(NC(=S)NCc2ccc(Cl)cc2)c1 | 0 | 0 | -7 | 70* | 96* | 6 | Rh123 counter=89*
Cn1c(SCCC#N)nnc1-c1ccccc1F | -1 | 0 | -7 | -8 | 0 | nt
O=C(O)c1ccccc1CC(CCc1ccccc1)C(=O)O (stereo unspecified) | nt | nt | nt | nt | -1 | nt
COc1ccc(C2=NCC(CSc3nnc(-c4ccc5c(c4)OCO5)o3)S2)cc1 (stereo unspecified) | -3 | 57* | nt | 88* | 58* | 91* | Rh123 counter=81*
CC1CCCCC1NC(=O)C1CCC(CNc2c(N3CCCCC3)c(=O)c2=O)CC1 (stereo unspecified) | nt | 1 | 12 | nt | 0 | nt
O=C(O)c1ccc(N=NN2CCCCCC2)cc1 | -1 | -12 | -1 | 59* | -4 | -3
Cc1ccccc1C(=O)NC1CCN(Cc2nnnn2C(C)(C)C)CC1 | 0 | -1 | -37 | -5 | -5 | nt
Cc1ccc(CNc2ccc(N3CCOCC3)cc2)s1 | 0 | 1 | -8 | 81* | -1 | -7
CC[C@H]1C(Nc2ccccc2)C[C@@H]2CCN3C(=O)CC[C@H]1[C@H]23 (stereo partly specified) | nt | nt | nt | nt | 0 | nt
Cc1nn(-c2ccccc2)c(N)c1Sc1cccc([N+](=O)[O-])c1 | -1 | 38 | -25 | 52* | 2 | 14
O=C(N/N=C/c1cc2ccccc2nc1Cl)[C@H]1C[C@@H]1c1ccccc1 | 0 | 23 | 12 | 5 | 4 | nt
S=C(Nc1cccc2ccccc12)Nc1cccc2ccccc12 | nt | nt | nt | nt | 1 | nt
CS/C(N)=N/N=C/c1ccc([N+](=O)[O-])cc1 | -6 | 2 | nt | 0 | 0 | nt
COC(=O)c1cc(C(=O)c2cc(Cl)ccc2O)coc1=N | 0 | -3 | -8 | -5 | -3 | nt
CCN(CC(=O)Nc1c(F)cccc1F)C(=O)/C=C/c1ccc(Br)s1 | nt | -8 | nt | nt | 0 | nt
Cc1ccccc1OCC(=O)Nc1ccc(C(=O)Nc2ccccc2C(=O)O)cc1 | nt | 3 | -16 | nt | -1 | nt
Cc1ccc2nc(Cl)c3nnnn3c2c1 | 1 | 44 | -3 | 100* | 3 | 93*
CSc1nc(C)c2c(c1C#N)CCCC2 | 0 | 3 | 2 | 62* | 4 | 16
CCCSc1nsc(NC(=O)C(c2ccccc2)c2ccccc2)n1 | 0 | 26 | 14 | 10 | 12 | nt
C=CCn1c(NS(=O)(=O)c2ccccc2)c(S(=O)(=O)c2ccc(C)cc2)c2nc3ccccc3nc21 | 99* | 3 | 10 | -1 | 1 | nt | DTT redox conf=>50
